# Results: ChEMBL document CHEMBL1156796, “Design, synthesis, and antihepatitis B virus activities of novel 2-pyridone derivatives” (J Med Chem, 2010)
# pIC50: −log10 of the molar value.
# Test system: Hepatitis B virus
# Test: Antiviral activity against HBV infected in human HepG2(2.2.15) cells assessed as inhibition of HBsAg level after 9 days by ELISA
# Assay type: functional, organism-based
# Details: HepG2 2.2.15, 216 h
row,Compound,pIC50
1,COc1ccc(/C(=N/C2CC2)c2ccc(=O)n(C3CC3)c2)c(O)c1,3.91
2,COc1ccc(/C(=N/Cc2cccc(F)c2)c2ccc(=O)n(Cc3cccc(F)c3)c2)c(O)c1,4.89
3,COc1ccc(/C(=N/Cc2ccc(F)cc2)c2ccc(=O)n(Cc3ccc(F)cc3)c2)c(O)c1,< 4.06
4,COc1ccc(/C(=N/C2CCCCC2)c2ccc(=O)n(C3CCCCC3)c2)c(O)c1,3.70
5,COc1ccc(C(=O)c2ccc(=O)n(-c3cccc(C)c3)c2)c(O)c1,4.54

# Results, then the compound that gave them:
row,pIC50,Compound
1,< 3.88,CCCCn1cc(C(=O)c2ccc(OC)cc2O)ccc1=O
2,4.34,CCCCCn1cc(C(=O)c2ccc(OC)cc2O)ccc1=O
3,< 3.92,COc1ccc(C(=O)c2ccc(=O)n(-c3ccc(C)cc3)c2)c(O)c1

# Test system: not listed separately
# Test: Cytotoxicity against human HepG2(2.2.15) cells
# Assay type: cell-based
# Details: not given
row,Compound,CC50
1,CCCCn1cc(C(=O)c2ccc(OC)cc2O)ccc1=O,67 µM
2,CCCCCn1cc(C(=O)c2ccc(OC)cc2O)ccc1=O,79 µM
3,COc1ccc(/C(=N/C2CC2)c2ccc(=O)n(C3CC3)c2)c(O)c1,164 µM
4,COc1ccc(/C(=N/Cc2cccc(F)c2)c2ccc(=O)n(Cc3cccc(F)c3)c2)c(O)c1,8 µM
5,COc1ccc(/C(=N/Cc2ccc(F)cc2)c2ccc(=O)n(Cc3ccc(F)cc3)c2)c(O)c1,10 µM
6,COc1ccc(/C(=N/C2CCCCC2)c2ccc(=O)n(C3CCCCC3)c2)c(O)c1,387 µM
7,COc1ccc(C(=O)c2ccc(=O)n(-c3cccc(C)c3)c2)c(O)c1,159 µM
8,COc1ccc(C(=O)c2ccc(=O)n(-c3ccc(C)cc3)c2)c(O)c1,> 119 µM

# Test system: Hepatitis B virus
# Test: Antiviral activity against HBV infected in human HepG2(2.2.15) cells assessed as inhibition of HBV DNA replication after 9 days by PCR
# Assay type: functional, organism-based
# Details: Hepatitis B virus, HepG2 2.2.15, 216 h; read-out: IC50
row,Compound,pIC50
1,COc1ccc(/C(=N/C2CC2)c2ccc(=O)n(C3CC3)c2)c(O)c1,< 3.33
2,COc1ccc(/C(=N/Cc2cccc(F)c2)c2ccc(=O)n(Cc3cccc(F)c3)c2)c(O)c1,5.68
3,COc1ccc(/C(=N/Cc2ccc(F)cc2)c2ccc(=O)n(Cc3ccc(F)cc3)c2)c(O)c1,4.19
4,COc1ccc(/C(=N/C2CCCCC2)c2ccc(=O)n(C3CCCCC3)c2)c(O)c1,5.40
5,COc1ccc(C(=O)c2ccc(=O)n(-c3cccc(C)c3)c2)c(O)c1,6.10

# Results, then the compound that gave them:
row,pIC50,Compound
1,4.54,CCCCn1cc(C(=O)c2ccc(OC)cc2O)ccc1=O
2,4.70,CCCCCn1cc(C(=O)c2ccc(OC)cc2O)ccc1=O
3,5.30,COc1ccc(C(=O)c2ccc(=O)n(-c3ccc(C)cc3)c2)c(O)c1

# Test system: not listed separately
# Test: Selectivity index, ratio of CC50 for human HepG2(2.2.15) cells to IC50 for HBV infected in human HepG2(2.2.15) cells assessed as inhibition of HBV DNA replication
# Assay type: functional
# Details: not given
row,Compound,Ratio CC50/IC50
1,CCCCn1cc(C(=O)c2ccc(OC)cc2O)ccc1=O,2.34
2,CCCCCn1cc(C(=O)c2ccc(OC)cc2O)ccc1=O,3.95
3,COc1ccc(/C(=N/C2CC2)c2ccc(=O)n(C3CC3)c2)c(O)c1,<0.35
4,COc1ccc(/C(=N/Cc2cccc(F)c2)c2ccc(=O)n(Cc3cccc(F)c3)c2)c(O)c1,3.81
5,COc1ccc(/C(=N/Cc2ccc(F)cc2)c2ccc(=O)n(Cc3ccc(F)cc3)c2)c(O)c1,0.15
6,COc1ccc(/C(=N/C2CCCCC2)c2ccc(=O)n(C3CCCCC3)c2)c(O)c1,96.75
7,COc1ccc(C(=O)c2ccc(=O)n(-c3cccc(C)c3)c2)c(O)c1,198.75
8,COc1ccc(C(=O)c2ccc(=O)n(-c3ccc(C)cc3)c2)c(O)c1,>23.9

# Test system: not listed separately
# Test: Selectivity index, ratio of CC50 for human HepG2(2.2.15) cells to IC50 for HBV infected in human HepG2(2.2.15) cells assessed as inhibition of HBeAg
# Assay type: functional
# Details: not given
row,Compound,Ratio CC50/IC50
1,CCCCn1cc(C(=O)c2ccc(OC)cc2O)ccc1=O,<0.5
2,CCCCCn1cc(C(=O)c2ccc(OC)cc2O)ccc1=O,2.03
3,COc1ccc(/C(=N/C2CC2)c2ccc(=O)n(C3CC3)c2)c(O)c1,16.4
4,COc1ccc(/C(=N/Cc2cccc(F)c2)c2ccc(=O)n(Cc3cccc(F)c3)c2)c(O)c1,16
5,COc1ccc(/C(=N/Cc2ccc(F)cc2)c2ccc(=O)n(Cc3ccc(F)cc3)c2)c(O)c1,<0.12
6,COc1ccc(/C(=N/C2CCCCC2)c2ccc(=O)n(C3CCCCC3)c2)c(O)c1,5.45
7,COc1ccc(C(=O)c2ccc(=O)n(-c3cccc(C)c3)c2)c(O)c1,530
8,COc1ccc(C(=O)c2ccc(=O)n(-c3ccc(C)cc3)c2)c(O)c1,>59.7

# Test system: Hepatitis B virus
# Test: Antiviral activity against HBV infected in human HepG2(2.2.15) cells assessed as inhibition of HBeAg level after 9 days by ELISA
# Assay type: functional, organism-based
# Details: HepG2 2.2.15, 216 h
row,Compound,pIC50
1,COc1ccc(/C(=N/C2CC2)c2ccc(=O)n(C3CC3)c2)c(O)c1,5.00
2,COc1ccc(/C(=N/Cc2cccc(F)c2)c2ccc(=O)n(Cc3cccc(F)c3)c2)c(O)c1,6.30
3,COc1ccc(/C(=N/Cc2ccc(F)cc2)c2ccc(=O)n(Cc3ccc(F)cc3)c2)c(O)c1,< 4.06
4,COc1ccc(/C(=N/C2CCCCC2)c2ccc(=O)n(C3CCCCC3)c2)c(O)c1,4.15
5,COc1ccc(C(=O)c2ccc(=O)n(-c3cccc(C)c3)c2)c(O)c1,6.52

# The next lines start with the values.
row,pIC50,Compound
1,< 3.88,CCCCn1cc(C(=O)c2ccc(OC)cc2O)ccc1=O
2,4.41,CCCCCn1cc(C(=O)c2ccc(OC)cc2O)ccc1=O
3,5.70,COc1ccc(C(=O)c2ccc(=O)n(-c3ccc(C)cc3)c2)c(O)c1

# Test system: not listed separately
# Test: Selectivity index, ratio of CC50 for human HepG2(2.2.15) cells to IC50 for HBV infected in human HepG2(2.2.15) cells assessed as inhibition of HBsAg
# Assay type: functional
# Details: not given
# Procedure, shortened: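 MTT at 5 g/L added 4 h before lysis in 10% SDS/50% DMF, pH 7.2, with OD read at 570 nm. IC50: HBsAg in day-9 supernatants measured by ELISA. SI = CC50/IC50.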
row,Compound,Ratio CC50/IC50
1,CCCCn1cc(C(=O)c2ccc(OC)cc2O)ccc1=O,<0.5
2,CCCCCn1cc(C(=O)c2ccc(OC)cc2O)ccc1=O,1.72
3,COc1ccc(/C(=N/C2CC2)c2ccc(=O)n(C3CC3)c2)c(O)c1,1.33
4,COc1ccc(/C(=N/Cc2cccc(F)c2)c2ccc(=O)n(Cc3cccc(F)c3)c2)c(O)c1,0.62
5,COc1ccc(/C(=N/Cc2ccc(F)cc2)c2ccc(=O)n(Cc3ccc(F)cc3)c2)c(O)c1,<0.12
6,COc1ccc(/C(=N/C2CCCCC2)c2ccc(=O)n(C3CCCCC3)c2)c(O)c1,1.93
7,COc1ccc(C(=O)c2ccc(=O)n(-c3cccc(C)c3)c2)c(O)c1,5.48
